Reference: ChEMBL document CHEMBL1128243, “Three-dimensional quantitative structure-activity relationships of sulfonamide endothelin inhibitors” (J Med Chem, 1995)

The compounds below were run against T1, Endothelin-1 receptor (Rattus norvegicus, UniProt P26684) (assay: Inhibition of [125I]endothelin-l binding to endothelin A receptor of rat thoracic aorta smooth muscle cells).
T1 sequence (P26684 whole entry): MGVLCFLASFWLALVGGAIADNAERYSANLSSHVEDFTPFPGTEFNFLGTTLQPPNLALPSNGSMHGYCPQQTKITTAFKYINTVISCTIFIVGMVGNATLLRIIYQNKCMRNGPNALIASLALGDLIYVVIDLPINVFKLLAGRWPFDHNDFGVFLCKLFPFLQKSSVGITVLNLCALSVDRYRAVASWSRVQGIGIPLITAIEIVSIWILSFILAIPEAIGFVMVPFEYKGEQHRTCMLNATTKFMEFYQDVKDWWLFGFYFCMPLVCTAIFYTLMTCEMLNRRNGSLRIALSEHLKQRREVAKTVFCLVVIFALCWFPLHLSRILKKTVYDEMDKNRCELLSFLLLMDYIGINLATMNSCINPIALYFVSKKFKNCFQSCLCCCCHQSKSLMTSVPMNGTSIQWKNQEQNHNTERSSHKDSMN
Type: tissue-based
How it was run: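 Membranes from A10 rat thoracic aorta smooth muscle cells (cultured, trypsin-detached, stored at -70 °C, then thawed, homogenized and centrifuged to a membrane pellet). Samples filtered through glass fiber filters and washed, then filter-retained radioactivity counted.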

Row | Structure (SMILES) | IC50 [nM]
1 | Cc1noc(NS(=O)(=O)c2ccc(N(C)C)cc2)c1C | 84000
2 | Cc1onc(NS(=O)(=O)c2cccc3c(N(C)C)cccc23)c1C | 15
3 | Cc1onc(NS(=O)(=O)c2ccc(N)cc2)c1Br | 510
4 | Cc1onc(NS(=O)(=O)c2ccc(N)cc2)c1C [SULFATROXAZOLE] | 260
5 | Cc1noc(NS(=O)(=O)c2cccc3cc(N)ccc23)c1C | 2400
6 | Cc1noc(NS(=O)(=O)c2cccc3ccc(N)cc23)c1C | 1450
7 | CC(=O)Nc1cccc2ccc(S(=O)(=O)Nc3onc(C)c3C)cc12 | 27500
8 | CC(=O)Nc1ccc2c(S(=O)(=O)Nc3onc(C)c3C)cccc2c1 | 1300
9 | CC(=O)Nc1cccc2c(S(=O)(=O)Nc3noc(C)c3C)cccc12 | 16
10 | Cc1noc(NS(=O)(=O)c2ccc3c(N)cccc3c2)c1C | 24000
11 | Cc1noc(NS(=O)(=O)c2cccc3c(NC(C)C)cccc23)c1C | 5
12 | Cc1noc(NS(=O)(=O)c2ccc3cccc(N(C)C)c3c2)c1C | 31500
13 | Cc1noc(NS(=O)(=O)c2cccc3cc(N(C)C)ccc23)c1C | 840
14 | Cc1noc(NS(=O)(=O)c2cccc3ccccc23)c1C | 3100
15 | CC(=O)Nc1ccc2cc(S(=O)(=O)Nc3onc(C)c3C)ccc2c1 | 3800
16 | Cc1noc(NS(=O)(=O)c2cccc3c(N(C)C(C)C)cccc23)c1C | 4
17 | Cc1noc(NS(=O)(=O)c2cccc(N)c2)c1C | 1300
18 | Cc1noc(NS(=O)(=O)c2ccc(N)c3ccccc23)c1C | 3500
19 | CCNc1ccc(S(=O)(=O)Nc2onc(C)c2C)cc1 | 5000
20 | Cc1cc(NS(=O)(=O)c2ccc(O)cc2)no1 | 53000
21 | CC(=O)Nc1ccc2ccc(S(=O)(=O)Nc3onc(C)c3C)cc2c1 | 42000
22 | Cc1noc(NS(=O)(=O)c2cccc3c(N(C)C)cccc23)c1C [BMS-182874] | 15
23 | Cc1noc(NS(=O)(=O)c2ccc3ccc(N)cc3c2)c1C | 10000
24 | Cc1noc(NS(=O)(=O)c2ccc3cccc(N)c3c2)c1C | 9800
25 | Cc1noc(NS(=O)(=O)c2ccc3ccc(N(C)C)cc3c2)c1C | 1400
26 | Cc1noc(NS(=O)(=O)c2cccc3ccc(N(C)C)cc23)c1C | 5600
27 | Cc1noc(NS(=O)(=O)c2ccc3cc(N)ccc3c2)c1C | 600
28 | CC(=O)Nc1ccc(S(=O)(=O)Nc2onc(C)c2C)c2ccccc12 | 3400
